Results from ChEMBL document CHEMBL1124770, “Synthesis and pharmacological evaluation of amino, azido, and nitrogen mustard analogues of 10-substituted cannabidiol and 11- or 12-substituted delta 8-tetrahydrocannabinol” (1990).

Legend:
Type in all cases: functional
[1] = system: Mus musculus; assay: Evaluated for reduction in spontaneous locomotor activity in mice, at a dose of 0 mg/Kg
Summary of the method: (§1)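 Tail-vein injection in mice (0.1 mL/10 g; ethanol/emulphor/saline 1:1:18). Spontaneous locomotor activity counted as counts/10 min, per previously reported methods. Daily vehicle and Δ9-THC positive controls. Mean ± SEM; ANOVA with Dunnett's t test, p < 0.05 two-tailed.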

[2] = system: Mus musculus; assay: Evaluated for hypothermic activity in mice at a dose of 10 mg/Kg.
Summary of the method: (§2)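 Mice dosed by tail-vein injection (0.1 mL/10 g) in ethanol/emulphor/saline (1:1:18). Body temperature change (°C) measured by previously reported methods. Vehicle and Δ9-THC positive controls run each day. Mean ± SEM; ANOVA with Dunnett's t test versus control, p < 0.05 two-tailed.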

[3] = system: Mus musculus; assay: Tail-flick latency was determined at a concentration of 0 mg/Kg.
Summary of the method: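 Antinociception in mice by tail-flick latency (s), per previously reported methods, after tail-vein injection (0.1 mL/10 g) in ethanol/emulphor/saline (1:1:18). Vehicle and Δ9-THC controls run daily. Mean ± SEM; ANOVA with Dunnett's t test, p < 0.05 two-tailed.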

[4] = system: Mus musculus; assay: Evaluated for reduction in spontaneous locomotor activity in mice at a dose of 10 mg/Kg; summary of the method: as §1
[5] = system: Mus musculus; assay: Evaluated for hypothermic activity in mice at a dose of 0 mg/Kg.; summary of the method: as §2
[6] = system: Mus musculus; assay: Tail-flick latency was determined at a concentration of 10 mg/Kg.
Summary of the method: (§3)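 Mice, drug suspended in ethanol/emulphor/saline (1:1:18) and given by tail-vein injection (0.1 mL/10 g). Antinociception measured as tail-flick latency (s). Vehicle and Δ9-THC positive controls run in each daily experiment. Data given as mean ± SEM. ANOVA with Dunnett's t test against control, p < 0.05 (two-tailed).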

[7] = system: Mus musculus; assay: Evaluated for reduction in spontaneous locomotor activity in mice at a dose of 3 mg/Kg; summary of the method: as §1
[8] = system: Mus musculus; assay: Tail-flick latency was determined at a concentration of 3 mg/kg.; summary of the method: as §3
[9] = system: Mus musculus; assay: Evaluated for catalepsy activity in mice and percentage immobility was determined at a concentration of 3 mg/kg.
Summary of the method: (§4)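 Mice, single tail-vein injection (0.1 mL/10 g) in ethanol/emulphor/saline (1:1:18). Catalepsy scored by ring test as % immobility, per previously reported methods. Vehicle and Δ9-THC positive-control groups run in each daily experiment. Mean ± SEM; ANOVA with Dunnett's t test versus control, p < 0.05 two-tailed.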

[10] = system: Mus musculus; assay: Evaluated for catalepsy activity in mice and percentage immobility was determined at a concentration of 0 mg/Kg.; summary of the method: as §4
[11] = system: Mus musculus; assay: Evaluated for hypothermic activity in mice at a dose of 3 mg/kg.; summary of the method: as §2
[12] = system: Mus musculus; assay: Tail-flick latency was determined at a concentration of 50 mg/Kg.; summary of the method: as §3
[13] = system: Mus musculus; assay: Evaluated for reduction in spontaneous locomotor activity in mice at a dose of 50 mg/Kg; summary of the method: as §1
[14] = system: Mus musculus; assay: Evaluated for hypothermic activity in mice at a dose of 50 mg/Kg.; summary of the method: as §2
[15] = system: Mus musculus; assay: Evaluated for catalepsy activity in mice and percentage immobility was determined at a concentration of 50 mg/Kg.; summary of the method: as §4
[16] = system: Mus musculus; assay: Evaluated for catalepsy activity in mice and percentage immobility was determined at a concentration of 5 mg/kg.; summary of the method: as §4
[17] = system: Mus musculus; assay: Tail-flick latency was determined at a concentration of 6 mg/kg.; summary of the method: as §3
[18] = system: Mus musculus; assay: Evaluated for hypothermic activity in mice at a dose of 6 mg/kg.; summary of the method: as §2
[19] = system: Mus musculus; assay: Tail-flick latency was determined at a concentration of 3 mg/Kg.; summary of the method: as §3
[20] = system: Mus musculus; assay: Evaluated for reduction in spontaneous locomotor activity in mice at a dose of 5 mg/Kg; summary of the method: as §1
[21] = system: Mus musculus; assay: Evaluated for hypothermic activity in mice at a dose of 5 mg/Kg.; summary of the method: as §2
[22] = system: Mus musculus; assay: Evaluated for reduction in spontaneous locomotor activity in mice at a dose of 6 mg/Kg; summary of the method: as §1
[23] = system: Mus musculus; assay: Evaluated for catalepsy activity in mice and percentage immobility was determined at a concentration of 3 mg/Kg.; summary of the method: as §4
[24] = system: Mus musculus; assay: Tail-flick latency was determined at a concentration of 5 mg/Kg.; summary of the method: as §3
[25] = system: Mus musculus; assay: Evaluated for hypothermic activity in mice at a dose of 100 mg/Kg administered intraventricularly
Summary of the method: (§5)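 Intraventricular injection in mice, 5 μL volume, in ethanol/emulphor/saline (1:1:18) vehicle. Change in body temperature (°C) recorded by previously reported methods, with vehicle and Δ9-THC controls. Mean ± SEM; ANOVA with Dunnett's t test versus control, p < 0.05 two-tailed.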

[26] = system: Mus musculus; assay: Evaluated for reduction in spontaneous locomotor activity in mice, at a dose of 0 mg/Kg administered intraventricularly
Summary of the method: (§6)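 Mice given intraventricular injection of 5 μL in ethanol/emulphor/saline (1:1:18). Spontaneous locomotor activity recorded as counts/10 min by previously reported methods, alongside vehicle and Δ9-THC controls. Mean ± SEM; ANOVA with Dunnett's t test, p < 0.05 two-tailed.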

[27] = system: Mus musculus; assay: Evaluated for reduction in spontaneous locomotor activity in mice at a dose of 100 mg/Kg administered intraventricularly; summary of the method: as §6
[28] = system: Mus musculus; assay: Evaluated for hypothermic activity in mice at a dose of 0 mg/Kg administered intraventricularly; summary of the method: as §5
[29] = system: Mus musculus; assay: Tail-flick latency was determined at a concentration of 0 mg/Kg administered intraventricularly
Summary of the method: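 Tail-flick latency (s) in mice after intraventricular injection (5 μL) of ethanol/emulphor/saline (1:1:18) vehicle, measured by previously reported methods. Mean ± SEM; ANOVA with Dunnett's t test, p < 0.05 two-tailed.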

[30] = system: Mus musculus; assay: Evaluated for reduction in spontaneous locomotor activity in mice at a dose of 150 mg/Kg administered intraventricularly; summary of the method: as §6
[31] = system: Mus musculus; assay: Evaluated for hypothermic activity in mice at a dose of 150 mg/Kg administered intraventricularly; summary of the method: as §5

CCCCCc1cc(O)c2c(c1)OC(C)(C)[C@@H]1CC=C(CNCC)CC21.Cl (some centres undefined)
Spont activity [1]: 49 Counts 10min-1
Temperature [2]: <-3.8 °C
Tail flick latency [3]: 0.5 s
Spont activity [4]: 54 Counts 10min-1
Temperature [5]: -1.8 °C
Tail flick latency [6]: <2.6 s

C=C(CNCC)[C@@H]1CCC(C)=CC1c1c(O)cc(CCCCC)cc1O (some centres undefined)
Spont activity [1]: 53 Counts 10min-1
Spont activity [7]: <27 Counts 10min-1
Tail flick latency [8]: 1 s
Tail flick latency [3]: 0.6 s
Immobility [9]: 7%
Immobility [10]: 4%
Temperature [5]: -0.8 °C
Temperature [11]: <-2.1 °C

CCCCCc1cc(OC(C)=O)c2c(c1)OC(C)(C)[C@@H]1CC=C(CN(CCCl)CCCl)CC21.Cl (some centres undefined)
Spont activity [1]: 51 Counts 10min-1
Tail flick latency [12]: 0.6 s
Spont activity [13]: 26 Counts 10min-1
Tail flick latency [3]: 0.5 s
Temperature [14]: <-3.3 °C
Immobility [10]: 4%
Temperature [5]: -1.8 °C
Immobility [15]: <31%

CCCCCc1cc(O)c2c(c1)OC(C)(CN)[C@@H]1CC=C(C)CC21 (some centres undefined)
Immobility [16]: 15%
Spont activity [1]: 68 Counts 10min-1
Tail flick latency [17]: 1.1 s
Spont activity [7]: <43 Counts 10min-1
Tail flick latency [3]: 0.6 s
Temperature [18]: <-3 °C
Tail flick latency [19]: 1.1 s
Spont activity [20]: <42 Counts 10min-1
Immobility [10]: 13%
Temperature [21]: -0.7 °C
Temperature [5]: -0.8 °C
Spont activity [22]: <25 Counts 10min-1
Temperature [11]: -1.1 °C
Immobility [23]: 24%
Tail flick latency [24]: <1.9 s

C=C(CN(CCCl)CCCl)[C@@H]1CCC(C)=CC1c1c(O)cc(CCCCC)cc1O (some centres undefined)
Temperature [25]: -1.8 °C
Spont activity [26]: 90 Counts 10min-1
Spont activity [27]: 81 Counts 10min-1
Temperature [28]: -1.1 °C
Tail flick latency [29]: -0.2 s
Spont activity [30]: 75 Counts 10min-1
Temperature [31]: <-3.8 °C
